Consider 10 molecules from ChEMBL document CHEMBL1123321, “Synthesis and evaluation of 2-substituted 1-methyl-1-(4-tolylsulfonyl)hydrazines as antineoplastic agents” (1986).

Common to all, as to type: functional
The species entered for assay [1] is Mus musculus. Put plainly: Compound was evaluated for antineoplastic activity against mice bearing B16 melanoma. In a few lines:
(§1)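 B16 melanoma tissue was dispersed in serum-free Fischer's medium (1 g per 5 mL), and 0.2 mL was implanted ip per mouse. Starting 24 h after implantation, drug was given ip once daily for 6 days across a range of doses, as a suspension in 20% aq. Tween 80 and isotonic saline. Groups were five mice; vehicle controls were included. %T/C was mean survival time of treated over control ×100.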

For assay [2], the system named is Mus musculus. Put plainly: Compound was evaluated for antineoplastic activity against mice bearing L1210 leukemia, optimum effective daily dose administered once daily for 6 consecutive days. In short, it runs like this: (§2)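 L1210 leukemia was carried and implanted ip in mice as in earlier work. Starting 24 h after implantation, drug was given ip once daily for 6 days across a range of doses, as a Tween 80/saline suspension. Survival was scored as %T/C, the mean survival of treated over control ×100.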

The species entered for assay [3] is Mus musculus. In words: Compound was evaluated for antineoplastic activity against mice bearing L1210 leukemia. Average change in body weight from onset to termination of therapy. In a few lines: (§3)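 In L1210-bearing mice, dosing was ip once daily for 6 days, beginning 24 h after implantation, with groups of five. The vehicle was a Tween 80/saline suspension. Body weight was recorded, and the read-out was the mean % change in body weight from the start to the end of therapy.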

Assay [4] relates to Mus musculus. In words: Compound was evaluated for antineoplastic activity against mice bearing B16 melanoma, optimum effective daily dose administered once daily for 6 consecutive days. In short, it runs like this: as §1
Assay [5] is filed under the species Mus musculus. Put plainly: Compound was evaluated for antineoplastic activity against mice bearing B6 melanoma. In a few lines:
as §1

For assay [6], the species on record is Mus musculus. In words: Compound was evaluated for antineoplastic activity against mice bearing L1210 leukemia. Average change in body weight from onset to termination of therapy.. In a few lines: as §3
Assay [7] relates to Mus musculus. In words: Compound was evaluated for antineoplastic activity against mice bearing L1210 leukemia. Optimum effective daily dose administered once daily for 6 consecutive days. In a few lines:
as §2

Assay [8] concerns Mus musculus. In words: Compound was evaluated for antineoplastic activity against mice bearing […], Optimum effective daily dose administered once daily for 6 consecutive days. In short, it runs like this:
as §1

For assay [9], the species on record is Mus musculus. Put plainly: Compound was evaluated for antineoplastic activity against mice bearing L1210 leukemia. In a few lines: as §2
The species entered for assay [10] is Mus musculus. In words: Compound was evaluated for antineoplastic activity against mice bearing B16 melanoma. In short, it runs like this:
as §1

Take `Cc1ccc(S(=O)(=O)N(C)NS(=O)(=O)Cc2ccccc2)cc1`: the Average change in body weight was -2.4% in the assay filed under Mus musculus [1] and 10.8% in the assay listed under Mus musculus [3]. Also, in the assay listed under Mus musculus [1], the “Max T/C” value came out at 172%. Also, the OD in the assay on Mus musculus [2] and with Mus musculus [4] was 50 mg/kg each time.

As to `Cc1ccc(S(=O)(=O)N(C)NC(=O)c2ccc([N+](=O)[O-])cc2)cc1`, the “Average change in body weight” value is listed as 3.9% in the assay listed under Mus musculus [5] and -6.3% in the assay listed under Mus musculus [6]. Also, the T/C is 97% in the assay listed under Mus musculus [5] and 133% in the assay listed under Mus musculus [9]. The OD in the assay on Mus musculus [7] came to 100 mg/kg; in the assay on Mus musculus [8], 50 mg/kg.

On to `Cc1ccc(S(=O)(=O)N(C)NC(=O)/C=C/c2ccccc2)cc1`, for which the entries for the “Average change in body weight” value in the assay listed under Mus musculus [5] and in the assay filed under Mus musculus [6] were 1.8% and 14.8%, respectively. In addition, the T/C in the assay filed under Mus musculus [5] and in the assay listed under Mus musculus [9] was 94% throughout. The OD is 50 mg/kg in the assay on Mus musculus [7] and 150 mg/kg with Mus musculus [8].

For `Cc1ccc(S(=O)(=O)N(C)NP(=O)(Oc2ccccc2)Oc2ccccc2)cc1`, the “Average change in body weight” value in the assay listed under Mus musculus [5] was 7.4%; in the assay listed under Mus musculus [6] it was 20.9%. Also, the T/C in the assay listed under Mus musculus [5] turned out to be 91%; in the assay listed under Mus musculus [9] it was 99%. Also, the OD in the assay on Mus musculus [7] is 150 mg/kg; with Mus musculus [8], 100 mg/kg.

As for `Cc1ccc(S(=O)(=O)N(C)NP(=O)(c2ccccc2)c2ccccc2)cc1`, the figures for the “Average change in body weight” value in the assay filed under Mus musculus [5] and in the assay filed under Mus musculus [6] were 0.7% and 5.8%, respectively. Further, the T/C is recorded as 112% in the assay listed under Mus musculus [5] and 100% in the assay listed under Mus musculus [9]. Also, the OD was 50 mg/kg in the assay with Mus musculus [7] and 150 mg/kg with Mus musculus [8].

As to `CCS(=O)(=O)NN(C)S(=O)(=O)c1ccc(C)cc1`, the “Average change in body weight” value in the assay listed under Mus musculus [1] is listed as -1.1%. The same molecule showed an OD with Mus musculus [4] of 50 mg/kg.

In the case of `Cc1ccc(S(=O)(=O)N(C)NSc2ccccc2[N+](=O)[O-])cc1`, the entries for the “Average change in body weight” value in the assay filed under Mus musculus [5] and in the assay filed under Mus musculus [6] were -2% and 15.5%, respectively. Also, the T/C is on record as 99% in the assay listed under Mus musculus [5] and 151% in the assay filed under Mus musculus [9]. The OD is 50 mg/kg with Mus musculus [7] and 100 mg/kg in the assay with Mus musculus [8].

Take `Cc1ccc(S(=O)(=O)NN(C)S(=O)(=O)c2ccc(C)cc2)cc1`: the OD with Mus musculus [2] is 50 mg/kg; in the assay with Mus musculus [4], 150 mg/kg. In addition, the “Average change in body weight” value is 3.7% in the assay filed under Mus musculus [3] and -2.7% in the assay filed under Mus musculus [10].

In the case of `Cc1ccc(S(=O)(=O)N(C)NC(=O)c2ccccc2)cc1`, the “Average change in body weight” value is recorded as 6.8% in the assay listed under Mus musculus [5] and 7.5% in the assay filed under Mus musculus [6]. Moreover, the values for the T/C in the assay listed under Mus musculus [5] and in the assay listed under Mus musculus [9] were 96% and 167%, respectively. Moreover, the OD with Mus musculus [7] is 50 mg/kg; in the assay with Mus musculus [8], 150 mg/kg.

Regarding `Cc1ccc(S(=O)(=O)N(C)NS(C)(=O)=O)cc1`, the “Average change in body weight” value in the assay filed under Mus musculus [1] is -1.9%; in the assay listed under Mus musculus [3] it was -7.9%. Besides, the OD with Mus musculus [2] was found to be 30 mg/kg; in the assay on Mus musculus [4] it was 10 mg/kg.
